Source: ChEMBL document CHEMBL1142515, “Synthesis and evaluation of structurally constrained quinazolinone derivatives as potent and selective histamine H3 receptor inverse agonists” (J Med Chem, 2008)

Legend:
Histamine H3 receptor [1] = molecular target: T1, Histamine H3 receptor (Homo sapiens, UniProt Q9Y5N1); test: Antagonist activity at human cloned histamine H3 receptor expressed in CHO-K1 cells assessed as inhibition of R-alpha-methylhistamine-induced [35S]GTPgammaS binding; assay type: functional, cell-based
[2] = molecular target: Voltage-gated inwardly rectifying potassium channel KCNH2 (Homo sapiens, UniProt Q12809); test: Antagonist activity at human ERG in HEK293 cells assessed as inhibition of [35S]N-[(4R)-1'-[(2R)-6-cyano-1,2,3,4-tetrahydro-2-naphthalenyl]-3,4-dihydro-4-hydroxyspiro[2H-1-benzopyran-2,4'-piperidin]-6-yl]methanesulfonamide binding
[3] = Ratio of drug level in brain to plasma in Sprague-Dawley rat at 10 mg/kg, po after 2 hrs; assay type: ADME, organism-based; set-up: dose 10 mg/kg, route oral; conditions: read-out: BPR
In short: (§1)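 Male SD rats dosed orally at 10 mg/kg. Plasma, brain and CSF concentrations determined 2 h after dosing. Brain/plasma ratio taken from these levels. Mean of n = 3 animals.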

LLC-PK1 [4] = test: Ratio of permeability from apical to basolateral side over basolateral to apical side in pig LLC-PK1 cells expressing human MDR1; assay type: ADME, cell-based, Sus scrofa
[5] = Cmax in rhesus monkey at 0.3 mg/kg, iv and 1 mg/kg, po; assay type: ADME, organism-based, Macaca mulatta; conditions: in vivo
In short: (§2)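 Male SD rats, male Beagle dogs, male rhesus monkeys given single doses iv (PEG400/EtOH/H2O 50/10/40) or po by gavage (0.5% methylcellulose suspension). Rats 1 mg/kg iv and 3 mg/kg po; dogs and monkeys 0.3 mg/kg iv and 1 mg/kg po. Plasma sampled at multiple times up to 24 h, deproteinized with ethanol plus internal standard. Mean of n = 3 animals/dose.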

[6] = Cmax in Beagle dog at 0.3 mg/kg, iv and 1 mg/kg, po; assay type: ADME, organism-based, Canis lupus familiaris; conditions: in vivo; in short: as §2
Canis familiaris [7] = test: AUC (0 to infinity) in Beagle dog at 1 mg/kg, po; assay type: ADME, organism-based, Canis lupus familiaris, Plasma; set-up: time infinity, dose 1 mg/kg, route oral; conditions: in vivo; in short: as §2
Histamine H3 receptor [8] = molecular target: T1, Histamine H3 receptor; test: Displacement of [3H]N-alpha-methylhistamine from human recombinant histamine H3 receptor expressed in CHO-K1 cells; assay type: cell-based
[9] = Ratio of drug level in cerebrospinal fluid to brain in Sprague-Dawley rat at 10 mg/kg, po after 2 hrs; assay type: ADME, organism-based, CSF/Brain; set-up: dose 10 mg/kg, route oral; conditions: in vivo
Histamine H3 receptor [10] = molecular target: Histamine H3 receptor (Rattus norvegicus, UniProt Q9QYN8); test: Displacement of [3H]N-alpha-methylhistamine from rat recombinant histamine H3 receptor expressed in HEK293 cells; assay type: cell-based
[11] = Plasma clearance in Sprague-Dawley rat at 1 mg/kg, iv; assay type: ADME, organism-based; set-up: dose 1 mg/kg, route intravenous; in short: as §2
[12] = Oral bioavailability in Sprague-Dawley rat at 3 mg/kg; assay type: ADME, organism-based; conditions: in vivo; in short: as §2
Rhesus monkey [13] = test: Oral bioavailability in rhesus monkey at 1 mg/kg; assay type: ADME, organism-based, Macaca mulatta; conditions: in vivo; in short: as §2
LLC-PK1 [14] = test: Ratio of permeability from apical to basolateral side over basolateral to apical side in pig LLC-PK1 cells expressing mouse MDR1a; assay type: ADME, cell-based, Sus scrofa
[15] = AUC (0 to infinity) in Sprague-Dawley rat at 3 mg/kg, po; assay type: ADME, organism-based; set-up: time infinity, dose 3 mg/kg, route oral; conditions: plasma; in short: as §2
[16] = Cmax in Sprague-Dawley rat at 1 mg/kg, iv and 3 mg/kg, po; assay type: ADME, organism-based; conditions: in vivo; in short: as §2
Canis familiaris [17] = test: Oral bioavailability in Beagle dog at 1 mg/kg; assay type: ADME, organism-based, Canis lupus familiaris; conditions: in vivo; in short: as §2
Rhesus monkey [18] = test: AUC (0 to infinity) in rhesus monkey at 1 mg/kg, po; assay type: ADME, organism-based, Macaca mulatta, Plasma; set-up: time infinity, dose 1 mg/kg, route oral; conditions: in vivo; in short: as §2
Histamine H3 receptor [19] = molecular target: Histamine H3 receptor (Mus musculus, UniProt P58406); test: Displacement of [3H]N-alpha-methylhistamine from mouse recombinant histamine H3 receptor
Brain = test: Drug level in Sprague-Dawley rat brain at 10 mg/kg, po after 2 hrs; assay type: ADME, organism-based; set-up: dose 10 mg/kg, route oral; conditions: in vivo; in short: as §1
[20] = Plasma concentration in Sprague-Dawley rat at 10 mg/kg, po after 2 hrs; assay type: ADME, organism-based; set-up: dose 10 mg/kg, route oral; in short: as §1
[21] = Drug level in Sprague-Dawley rat cerebrospinal fluid at 10 mg/kg, po after 2 hrs; assay type: ADME, organism-based; set-up: dose 10 mg/kg, route oral; conditions: read-out: Drug uptake; in short: as §1

Voltage-gated inwardly rectifying potassium channel KCNH2, sequence (Q12809 whole entry): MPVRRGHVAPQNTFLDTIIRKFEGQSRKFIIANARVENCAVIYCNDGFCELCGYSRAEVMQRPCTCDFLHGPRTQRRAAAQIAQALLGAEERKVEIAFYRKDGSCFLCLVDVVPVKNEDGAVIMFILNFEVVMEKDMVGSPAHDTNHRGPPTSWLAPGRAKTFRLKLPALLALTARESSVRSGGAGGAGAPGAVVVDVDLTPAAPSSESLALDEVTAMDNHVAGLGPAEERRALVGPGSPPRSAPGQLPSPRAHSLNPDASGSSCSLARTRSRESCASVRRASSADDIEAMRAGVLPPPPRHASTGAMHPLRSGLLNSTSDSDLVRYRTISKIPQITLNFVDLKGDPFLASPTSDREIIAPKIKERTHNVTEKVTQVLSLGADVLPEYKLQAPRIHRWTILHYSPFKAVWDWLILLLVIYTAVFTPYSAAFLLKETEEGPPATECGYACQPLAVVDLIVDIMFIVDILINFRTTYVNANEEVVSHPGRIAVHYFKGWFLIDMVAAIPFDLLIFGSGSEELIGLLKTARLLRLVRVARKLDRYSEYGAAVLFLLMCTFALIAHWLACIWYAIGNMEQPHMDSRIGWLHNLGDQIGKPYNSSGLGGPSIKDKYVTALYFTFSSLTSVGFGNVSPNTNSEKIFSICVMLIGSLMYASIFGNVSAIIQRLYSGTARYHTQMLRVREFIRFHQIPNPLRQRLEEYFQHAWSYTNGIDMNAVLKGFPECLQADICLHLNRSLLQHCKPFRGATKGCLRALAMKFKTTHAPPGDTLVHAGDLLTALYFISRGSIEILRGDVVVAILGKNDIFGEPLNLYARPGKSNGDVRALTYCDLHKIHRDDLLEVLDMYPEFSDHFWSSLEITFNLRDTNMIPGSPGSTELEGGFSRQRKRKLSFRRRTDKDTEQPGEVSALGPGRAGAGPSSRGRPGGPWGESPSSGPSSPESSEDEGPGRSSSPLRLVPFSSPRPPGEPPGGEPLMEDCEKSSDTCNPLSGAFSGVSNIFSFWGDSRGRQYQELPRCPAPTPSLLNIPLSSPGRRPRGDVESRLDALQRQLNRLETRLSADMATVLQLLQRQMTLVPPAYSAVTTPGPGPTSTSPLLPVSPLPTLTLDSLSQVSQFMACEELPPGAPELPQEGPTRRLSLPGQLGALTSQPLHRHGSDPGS
T1 sequence (Q9Y5N1 whole entry): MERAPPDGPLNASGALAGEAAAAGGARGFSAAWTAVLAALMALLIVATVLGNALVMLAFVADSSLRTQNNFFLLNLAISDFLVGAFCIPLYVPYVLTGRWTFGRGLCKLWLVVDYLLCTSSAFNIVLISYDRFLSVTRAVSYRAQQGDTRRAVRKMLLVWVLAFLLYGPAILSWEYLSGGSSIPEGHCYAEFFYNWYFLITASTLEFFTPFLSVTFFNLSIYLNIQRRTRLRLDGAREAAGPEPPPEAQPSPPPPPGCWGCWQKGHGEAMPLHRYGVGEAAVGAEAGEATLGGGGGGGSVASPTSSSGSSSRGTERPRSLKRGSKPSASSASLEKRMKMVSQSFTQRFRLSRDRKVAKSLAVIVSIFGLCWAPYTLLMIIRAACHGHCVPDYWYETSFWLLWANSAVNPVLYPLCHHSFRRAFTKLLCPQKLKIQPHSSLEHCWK
Histamine H3 receptor (Mus musculus, UniProt P58406), sequence (P58406 whole entry): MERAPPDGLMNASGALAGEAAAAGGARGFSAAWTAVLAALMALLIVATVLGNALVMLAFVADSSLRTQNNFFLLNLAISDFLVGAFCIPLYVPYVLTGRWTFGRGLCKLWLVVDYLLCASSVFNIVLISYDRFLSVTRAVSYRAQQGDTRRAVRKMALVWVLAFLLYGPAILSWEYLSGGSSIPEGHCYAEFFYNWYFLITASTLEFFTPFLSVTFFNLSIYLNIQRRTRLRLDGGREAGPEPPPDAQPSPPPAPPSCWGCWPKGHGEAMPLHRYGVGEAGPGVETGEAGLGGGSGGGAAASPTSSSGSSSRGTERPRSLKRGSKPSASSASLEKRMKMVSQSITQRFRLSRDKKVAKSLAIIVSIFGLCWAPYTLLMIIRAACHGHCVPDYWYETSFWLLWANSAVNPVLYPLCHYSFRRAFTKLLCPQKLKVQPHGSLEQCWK
Histamine H3 receptor (Rattus norvegicus, UniProt Q9QYN8), sequence (Q9QYN8 whole entry): as the sequence (P58406 whole entry) above, with A15T, T286A, G290A, H387R, V389I counted along it

SMILES: Cc1nc2ccccc2c(=O)n1-c1ccc(OC2CCCN(C3CCC3)CC2)cc1 (stereo unspecified)
- IC50 (Histamine H3 receptor [1]): 10 nM
- IC50 [2]: 7300 nM

SMILES: Cc1nc2ccccc2c(=O)n1-c1ccc(OC2CCN(C3CCCC3)CC2)cc1
- IC50 (Histamine H3 receptor [1]): 3.2 nM
- IC50 [2]: > 10000 nM

SMILES: Cc1nc2c(F)cccc2c(=O)n1-c1ccc(OC2CCN(C3CCC3)CC2)cc1
- IC50 (Histamine H3 receptor [1]): 0.84 nM

SMILES: COc1cccc2nc(C)n(-c3ccc(OC4CCN(C5CCC5)CC4)cc3)c(=O)c12
- IC50 (Histamine H3 receptor [1]): 1.2 nM
- IC50 [2]: > 10000 nM

SMILES: Cc1nc2c(Cl)cccc2c(=O)n1-c1ccc(OC2CCN(C3CCC3)CC2)cc1
- IC50 (Histamine H3 receptor [1]): 1.7 nM

SMILES: Cc1nc2cc(F)c(F)cc2c(=O)n1-c1ccc(OC2CCN(C3CCC3)CC2)cc1
- IC50 (Histamine H3 receptor [1]): 0.91 nM
- IC50 [2]: > 10000 nM

SMILES: Cc1nc2ccccc2c(=O)n1-c1ccc(O[C@H]2CC[C@H](N3CCCC3)CC2)cc1
- IC50 (Histamine H3 receptor [1]): 813 nM

SMILES: Cc1nc2ccccc2c(=O)n1-c1ccc(OC2CCNCC2)cc1
- IC50 (Histamine H3 receptor [1]): > 1000 nM

SMILES: COc1ccc2c(=O)n(-c3ccc(OC4CCN(C5CCC5)CC4)cc3)c(C)nc2c1
- IC50 (Histamine H3 receptor [1]): 1.8 nM
- IC50 [2]: > 10000 nM

SMILES: Cc1nc2ccccc2c(=O)n1-c1ccc(OC2CCC(N3CCCC3)C2)cc1 (stereo in doubt; 3b)
- IC50 (Histamine H3 receptor [1]): 8.6 nM
- IC50 [2]: 10000 nM

SMILES: Cc1cccc2nc(C)n(-c3ccc(OC4CCN(C5CCC5)CC4)cc3)c(=O)c12
- Kp at 2 h [3]: 2.3
- IC50 (Histamine H3 receptor [1]): 0.27 nM
- Ratio (LLC-PK1 [4]): 0.9
- Cmax [5]: 20 nM
- Cmax [6]: 1100 nM
- AUC (Canis familiaris [7]): 5.6 µM·h
- Ki (Histamine H3 receptor [8]): 1.7 nM
- IC50 [2]: > 10000 nM
- Ratio [9]: 0.03
- Ki (Histamine H3 receptor [10]): 1.8 nM
- clearance [11]: 25 mL/min/kg
- bioavailability [12]: 40%
- F (Rhesus monkey [13]): 1%
- Ratio (LLC-PK1 [14]): 1
- AUC(0-inf) [15]: 2.33 µM·h
- Cmax [16]: 560 nM
- F (Canis familiaris [17]): 76%
- AUC (Rhesus monkey [18]): 0.08 µM·h
- Ki (Histamine H3 receptor [19]): 3.9 nM
- Drug uptake (Brain): 3.2 nmol/g
- concentration at 2 h [20]: 1400 nM
- concentration at 2 h [21]: 100 nM

SMILES: COc1ccc2nc(C)n(-c3ccc(OC4CCN(C5CCC5)CC4)cc3)c(=O)c2c1
- IC50 (Histamine H3 receptor [1]): 1.5 nM
- IC50 [2]: > 10000 nM

SMILES: Cc1nc2cccc(Cl)c2c(=O)n1-c1ccc(OC2CCN(C3CCC3)CC2)cc1
- IC50 (Histamine H3 receptor [1]): 0.34 nM
- IC50 [2]: > 10000 nM

SMILES: Cc1nc2ccc(F)cc2c(=O)n1-c1ccc(OC2CCN(C3CCC3)CC2)cc1
- IC50 (Histamine H3 receptor [1]): 1.2 nM
- IC50 [2]: > 10000 nM

SMILES: Cc1nc2cccnc2c(=O)n1-c1ccc(OC2CCN(C3CCC3)CC2)cc1
- IC50 (Histamine H3 receptor [1]): 14 nM
- IC50 [2]: > 10000 nM

SMILES: Cc1nc2ccccc2c(=O)n1-c1ccc(OC2CCN(C3CCC3)CC2)cc1
- IC50 (Histamine H3 receptor [1]): 1.5 nM
- IC50 [2]: > 10000 nM

SMILES: CCN1CCC(Oc2ccc(-n3c(C)nc4ccccc4c3=O)cc2)CC1
- IC50 (Histamine H3 receptor [1]): 49 nM

SMILES: Cc1nc2ncccc2c(=O)n1-c1ccc(OC2CCN(C3CCC3)CC2)cc1
- IC50 (Histamine H3 receptor [1]): 1.6 nM
- IC50 [2]: > 10000 nM
